According to ChEMBL document CHEMBL2396522, “Synthesis and pharmacological profiling of analogues of benzyl quinolone carboxylic acid (BQCA) as allosteric modulators of the M1 muscarinic receptor” (J Med Chem, 2013):

What was measured:
[1] = biological target: T1, Muscarinic acetylcholine receptor M1 (Homo sapiens) (UniProt P11229); assay: Displacement of [3H]-NMS from human muscarinic M1 acetylcholine receptor expressed CHO cells after 4 hrs by scintillation counting; format: cell-based
T1 sequence (whole entry): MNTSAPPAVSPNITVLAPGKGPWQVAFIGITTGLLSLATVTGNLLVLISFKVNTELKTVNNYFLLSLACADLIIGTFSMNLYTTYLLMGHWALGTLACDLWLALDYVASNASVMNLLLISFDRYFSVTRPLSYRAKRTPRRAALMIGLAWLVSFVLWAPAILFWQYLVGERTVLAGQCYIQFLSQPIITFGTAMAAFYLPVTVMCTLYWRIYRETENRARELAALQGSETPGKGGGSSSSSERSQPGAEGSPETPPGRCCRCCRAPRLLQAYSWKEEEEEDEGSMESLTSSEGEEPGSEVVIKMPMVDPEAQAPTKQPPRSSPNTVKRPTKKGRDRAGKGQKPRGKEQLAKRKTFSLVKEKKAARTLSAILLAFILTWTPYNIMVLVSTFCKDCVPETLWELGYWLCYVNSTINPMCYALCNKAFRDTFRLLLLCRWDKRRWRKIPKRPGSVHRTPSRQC
In short: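 Whole FlpInCHO cells stably expressing human M1 mAChR, 20000/well, grown 8 h at 37 °C then serum-starved overnight. Binding buffer 10 mM HEPES, 100 mM NaCl, 10 mM MgCl2, pH 7.4. […] Ice-cold 0.9% NaCl washes, scintillation counting. Curves fitted to allosteric ternary complex model giving pKB and log α.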

[2] = biological target: T2, Muscarinic acetylcholine receptor M1 (Homo sapiens, UniProt P11229); assay: Allosteric modulation of human muscarinic M1 acetylcholine receptor expressed CHO cells assessed as intracellular calcium mobilization after 1 hr by Fluo-4-AM based fluorescence assay; format: functional, cell-based
T2 sequence (P11229 whole entry): T1 sequence (whole entry)
In short: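 Cells were FlpInCHO-hM1, serum-starved overnight, then loaded 1 h at 37 °C with 1 μM Fluo-4-AM in Ca2+ buffer (pH 7.4, 4 mM probenecid). ACh titrations with or without increasing modulator concentrations were co-added at 20 s. Curves were fitted to an operational model of allosterism (αβ, τB). Experiments were done three to four times in duplicate.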

[3] = biological target: T2, Muscarinic acetylcholine receptor M1; assay: Agonist activity at human muscarinic M1 acetylcholine receptor expressed CHO cells assessed as intracellular calcium mobilization after 1 hr by Fluo-4-AM based fluorescence assay; format: functional, cell-based
In short: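 FlpInCHO cells stably expressing human M1 were seeded at 20000/well, grown 8 h at 37 °C in DMEM with 5% FBS, and serum-starved overnight. They were loaded 1 h at 37 °C with 1 μM Fluo-4-AM in HEPES Ca2+ buffer (0.5% BSA, 4 mM probenecid, pH 7.4). Modulator alone was added at 20 s and fluorescence was read at 485/520 nm over 100 s. Peak minus baseline was normalized to 100 μM ATP. Efficacy came from an operational model of allosteric agonism.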

SMILES | pKb [1] | further results
CCNC(=O)c1cn(Cc2ccc(OC)cc2)c2c(F)ccc(F)c2c1=O | 5.78 | –
O=C(O)c1cn(Cc2ccc(-c3ccccc3)cc2)c2c(F)ccc(O)c2c1=O | 5.55 | –
COc1ccc(F)c2c(=O)c(C(=O)O)cn(Cc3ccc(-c4ccccc4)cc3)c12 | 5.84 | –
COc1ccc(Cn2cc(C(=O)N(C)C)c(=O)c3c(F)ccc(F)c32)cc1 | 4.48 | –
NCC#Cc1ccc(Cn2cc(C(=O)O)c(=O)c3c(F)ccc(F)c32)cc1 | 4.96 | –
COc1ccc(Cn2cc(C(=O)N3CCCCC3)c(=O)c3c(F)ccc(F)c32)cc1 | 4.71 | –
O=C(O)c1cn(Cc2ccc(-c3ccccc3)cc2)c2c(F)ccc(F)c2c1=O | 5.36 | –
COc1ccc(Cn2cc(C(=O)NO)c(=O)c3c(F)ccc(F)c32)cc1 | 4.8 | –
CCOC(=O)c1cn(Cc2ccc(-c3ccccc3)cc2)c2cccc(OC)c2c1=O | 5.16 | –
O=C(O)c1cn(CC2CCNCC2)c2ccccc2c1=O | 4.82 | –
COc1ccc(-n2cc(C(=O)O)c(=O)c3ccccc32)cc1 | 4.65 | –
CCOC(=O)c1cn(Cc2ccc(-c3ccccc3)cc2)c2c(OC)ccc(F)c2c1=O | 5.32 | –
COc1ccc(Cn2cc(C(N)=O)c(=O)c3c(F)ccc(F)c32)cc1 | 5.17 | –
COc1ccc(Cn2cc(C(=O)NCc3ccccc3)c(=O)c3c(F)ccc(F)c32)cc1 | 4.63 | –
CC(C)(C)OC(=O)N1CCC(Cn2cc(C(=O)O)c(=O)c3ccccc32)CC1 | 4.7 | –
COc1cccc2c(=O)c(C(=O)O)cn(Cc3ccc(-c4ccccc4)cc3)c12 | 5.71 | –
COc1ccc(Cn2cc(C(=O)N[C@H]3CCCC[C@@H]3O)c(=O)c3c(F)ccc(F)c32)cc1 | 4.99 | –
CCOC(=O)c1cn(Cc2ccc(OC)cc2)c2c(OC)ccc(F)c2c1=O | 4.82 | –
COc1ccc(Cn2cc(C(=O)O)c(=O)c3cccc(OC)c32)cc1 | 4.75 | –
COc1ccc(Cn2cc(-c3nnn[nH]3)c(=O)c3c(F)ccc(F)c32)cc1 | 4.97 | –
COc1cccc2c1c(=O)c(C(=O)O)cn2Cc1ccc(-c2ccccc2)cc1 | 5.67 | –
CCOC(=O)c1cn(Cc2ccc(-c3ccccc3)cc2)c2c(F)ccc(F)c2c1=O | 3.75 | –

SMILES | pKb [1] | further results
COc1ccc(Cn2cc(C(=O)O)c(=O)c3c(F)ccc(F)c32)cc1 | 4.96 | EC50 [2]: 31.6 nM; EC50 [3]: 31.6 nM
COc1ccc(Cn2cc(C(=O)O)c(=O)c3ccccc32)cc1 | 4.72 | –
CCOC(=O)c1cn(Cc2ccc(-c3ccccc3)cc2)c2c(OC)cccc2c1=O | 4.08 | –
COc1ccc(Cn2cc(C(=O)NS(C)(=O)=O)c(=O)c3c(F)ccc(F)c32)cc1 | 4.63 | –
COc1ccc(Cn2cc(C(=O)Nc3ccccc3)c(=O)c3c(F)ccc(F)c32)cc1 | 4.8 | –
O=C(O)c1cn(Cc2cccc(-c3ccccc3)c2)c2c(F)ccc(F)c2c1=O | 5.55 | –
COc1ccc(Cn2cc(C(=O)NCCO)c(=O)c3c(F)ccc(F)c32)cc1 | 4.65 | –
O=C(O)c1cn(-c2ccc(-c3ccccc3)cc2)c2ccccc2c1=O | 4.73 | –
CCOC(=O)c1cn(Cc2ccc(OC)cc2)c2c(OC)cccc2c1=O | 4.51 | –
CNC(=O)c1cn(Cc2ccc(OC)cc2)c2c(F)ccc(F)c2c1=O | 4.92 | –
O=C(O)c1cn(CC2CCN(Cc3ccccc3)CC2)c2ccccc2c1=O | 5.13 | –
COc1ccc(Cn2cc(C(=O)NN3CCCCC3)c(=O)c3c(F)ccc(F)c32)cc1 | 5.07 | –
CCOC(=O)c1cn(Cc2ccc(OC)cc2)c2c(F)ccc(F)c2c1=O | 5.12 | –
COc1ccc(Cn2cc(C#N)c(=O)c3c(F)ccc(F)c32)cc1 | 4.66 | –
COc1ccc(Cn2cc(C(=O)O)c(=O)c3c(F)ccc(OC)c32)cc1 | 4.86 | –
COc1ccc(Cn2cc(C(=O)N3CCOCC3)c(=O)c3c(F)ccc(F)c32)cc1 | 4.97 | –
COc1ccc(Cn2cc(C(=O)O)c(=O)c3c(OC)cccc32)cc1 | 4.62 | –
O=C(O)c1cn(Cc2ccccc2-c2ccccc2)c2c(F)ccc(F)c2c1=O | 5 | –
COc1ccc(Cn2cc(C(=O)NC(C)=O)c(=O)c3c(F)ccc(F)c32)cc1 | 4.35 | –
CCOC(=O)c1cn(Cc2ccc(OC)cc2)c2cccc(OC)c2c1=O | 4.22 | –
O=C(O)c1cn(CC2CCN(C(=O)Nc3ccccc3)CC2)c2ccccc2c1=O | 4.66 | –
